Results as given in ChEMBL document CHEMBL5724801, “EUbOPEN Chemogenomics Library - Multiplex” (2024).
“And” between values parts separate entries of the source, which are not always exact repeats. Identical values can stand only once.

System: Fibroblast
Experiment: Multiplex assay against human fibroblast
Format: toxicity, cell-based
Outline: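 At seeding, live cells were stained with Hoechst33342, BioTracker Green Microtubule Cytoskeleton Dye, MitoTracker Red and Annexin V Alexa Fluor 680. After compound addition they were imaged on a CQ1 microscope at 37°C and 5% CO2, and CellPathfinder machine-learning gating sorted them into Hoechst high-intensity objects or normal cells, with normal cells further split into healthy, pyknosed or fragmented nuclei and pyknosed cells into mitotic or apoptotic. Tubulin, mitochondrial-mass and membrane-permeability phenotypes are given as per cents of cells with healthy nuclei.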

[1] = 12 h, 1 µM, compound concentration 1 uM
[2] = 12 h, 10 µM, compound concentration 10 uM
[3] = 24 h, 1 µM, compound concentration 1 uM
[4] = 24 h, 10 µM, compound concentration 10 uM
[5] = 48 h, 1 µM, compound concentration 1 uM
[6] = 48 h, 10 µM, compound concentration 10 uM

CCCN1CCC[C@@H]2Cc3n[nH]cc3C[C@H]21.Cl [QUINPIROLE HYDROCHLORIDE]
Population Apoptotic (%) [1]: 45% and 52% | Population Fragmented Nuclei (%) [1]: 14% and 22% | Population Healthy Nuclei (%) [1]: 65% and 60% | Population Hoechst High Intensity Objects (%) [1]: 2% and 6% | Population Membrane Permeable-Phenotype (%) [1]: 0% and 7% | Population Mitochondria Different-Phenotype (%) [1]: 3% and 6% | Population Mitotic Cells (%) [1]: 54% and 47% | Population Normal (%) [1]: 97% and 93% | Population Pyknosed Nuclei (%) [1]: 20% and 17% | Population Tubulin-Different-Phenotype (%) [1]: 17% and 50% | Total Cell Count [1]: 156 and 139 | Population Apoptotic (%) [2]: 58% and 45% | Population Fragmented Nuclei (%) [2]: 16% and 23% | Population Healthy Nuclei (%) [2]: 68% and 59% | Population Hoechst High Intensity Objects (%) [2]: 4% and 2% | Population Membrane Permeable-Phenotype (%) [2]: 1% and 10% | Population Mitochondria Different-Phenotype (%) [2]: 6% | Population Mitotic Cells (%) [2]: 41% and 54% | Population Normal (%) [2]: 95% and 97% | Population Pyknosed Nuclei (%) [2]: 15% and 17% | Population Tubulin-Different-Phenotype (%) [2]: 33% and 55% | Total Cell Count [2]: 115 and 184 | Population Apoptotic (%) [3]: 52% and 34% | Population Fragmented Nuclei (%) [3]: 21% and 28% | Population Healthy Nuclei (%) [3]: 64% and 53% | Population Hoechst High Intensity Objects (%) [3]: 1% and 2% | Population Membrane Permeable-Phenotype (%) [3]: 0% and 1% | Population Mitochondria Different-Phenotype (%) [3]: 2% and 7% | Population Mitotic Cells (%) [3]: 47% and 65% | Population Normal (%) [3]: 98% | Population Pyknosed Nuclei (%) [3]: 13% and 17% | Total Cell Count [3]: 172 and 150 | Population Apoptotic (%) [4]: 75% and 55% | Population Fragmented Nuclei (%) [4]: 22% and 38% | Population Healthy Nuclei (%) [4]: 67% and 51% | Population Hoechst High Intensity Objects (%) [4]: 2% and 1% | Population Membrane Permeable-Phenotype (%) [4]: 0% and 7% | Population Mitochondria Different-Phenotype (%) [4]: 7% and 3% | Population Mitotic Cells (%) [4]: 25% and 45% | Population Normal (%) [4]: 97% and 98% | Population Pyknosed Nuclei (%) [4]: 10% and 9% | Population Tubulin-Different-Phenotype (%) [4]: 32% and 39% | Total Cell Count [4]: 119 and 209 | Population Apoptotic (%) [5]: 68% and 38% | Population Fragmented Nuclei (%) [5]: 23% and 37% | Population Healthy Nuclei (%) [5]: 62% and 53% | Population Hoechst High Intensity Objects (%) [5]: 3% and 1% | Population Membrane Permeable-Phenotype (%) [5]: 0% and 8% | Population Mitochondria Different-Phenotype (%) [5]: 3% and 4% | Population Mitotic Cells (%) [5]: 32% and 61% | Population Normal (%) [5]: 96% and 98% | Population Pyknosed Nuclei (%) [5]: 14% and 8% | Population Tubulin-Different-Phenotype (%) [5]: 21% and 42% | Total Cell Count [5]: 175 and 157 | Population Apoptotic (%) [6]: 53% and 46% | Population Fragmented Nuclei (%) [6]: 23% and 43% | Population Healthy Nuclei (%) [6]: 65% and 48% | Population Hoechst High Intensity Objects (%) [6]: 1% and 3% | Population Membrane Permeable-Phenotype (%) [6]: 2% | Population Mitochondria Different-Phenotype (%) [6]: 6% and 4% | Population Mitotic Cells (%) [6]: 46% and 53% | Population Normal (%) [6]: 98% and 96% | Population Pyknosed Nuclei (%) [6]: 11% and 8% | Population Tubulin-Different-Phenotype (%) [6]: 31% and 48% | Total Cell Count [6]: 119 and 192

Cc1c(Cc2ccc3ccccc3n2)c2cc(F)ccc2n1CC(=O)O [TIMAPIPRANT]
Population Apoptotic (%) [1]: 41% and 33% | Population Fragmented Nuclei (%) [1]: 12% and 28% | Population Healthy Nuclei (%) [1]: 67% and 49% | Population Hoechst High Intensity Objects (%) [1]: 5% | Population Membrane Permeable-Phenotype (%) [1]: 1% and 9% | Population Mitochondria Different-Phenotype (%) [1]: 7% and 4% | Population Mitotic Cells (%) [1]: 58% and 66% | Population Normal (%) [1]: 94% | Population Pyknosed Nuclei (%) [1]: 19% and 22% | Population Tubulin-Different-Phenotype (%) [1]: 26% and 43% | Total Cell Count [1]: 171 and 142 | Population Apoptotic (%) [2]: 66% and 53% | Population Fragmented Nuclei (%) [2]: 13% and 26% | Population Healthy Nuclei (%) [2]: 77% and 53% | Population Hoechst High Intensity Objects (%) [2]: 2% and 5% | Population Membrane Permeable-Phenotype (%) [2]: 0% and 1% | Population Mitochondria Different-Phenotype (%) [2]: 7% | Population Mitotic Cells (%) [2]: 33% and 46% | Population Normal (%) [2]: 97% and 95% | Population Pyknosed Nuclei (%) [2]: 8% and 19% | Population Tubulin-Different-Phenotype (%) [2]: 35% and 43% | Total Cell Count [2]: 147 and 160 | Population Apoptotic (%) [3]: 33% and 47% | Population Healthy Nuclei (%) [3]: 73% and 52% | Population Hoechst High Intensity Objects (%) [3]: 1% and 5% | Population Membrane Permeable-Phenotype (%) [3]: 3% and 7% | Population Mitochondria Different-Phenotype (%) [3]: 2% and 4% | Population Mitotic Cells (%) [3]: 66% and 52% | Population Normal (%) [3]: 98% and 94% | Population Pyknosed Nuclei (%) [3]: 17% | Population Tubulin-Different-Phenotype (%) [3]: 26% and 38% | Total Cell Count [3]: 158 and 142 | Population Apoptotic (%) [4]: 66% and 52% | Population Fragmented Nuclei (%) [4]: 14% and 29% | Population Healthy Nuclei (%) [4]: 77% and 58% | Population Hoechst High Intensity Objects (%) [4]: 2% and 7% | Population Membrane Permeable-Phenotype (%) [4]: 0% and 3% | Population Mitochondria Different-Phenotype (%) [4]: 6% and 10% | Population Mitotic Cells (%) [4]: 33% and 47% | Population Normal (%) [4]: 97% and 92% | Population Pyknosed Nuclei (%) [4]: 8% and 12% | Population Tubulin-Different-Phenotype (%) [4]: 30% and 52% | Total Cell Count [4]: 150 and 164 | Population Apoptotic (%) [5]: 72% and 61% | Population Fragmented Nuclei (%) [5]: 15% and 36% | Population Healthy Nuclei (%) [5]: 72% and 48% | Population Hoechst High Intensity Objects (%) [5]: 7% and 6% | Population Membrane Permeable-Phenotype (%) [5]: 0% and 2% | Population Mitochondria Different-Phenotype (%) [5]: 2% and 1% | Population Mitotic Cells (%) [5]: 27% and 38% | Population Normal (%) [5]: 92% and 94% | Population Pyknosed Nuclei (%) [5]: 12% and 14% | Population Tubulin-Different-Phenotype (%) [5]: 25% and 34% | Total Cell Count [5]: 162 and 150 | Population Apoptotic (%) [6]: 66% and 60% | Population Fragmented Nuclei (%) [6]: 18% and 30% | Population Healthy Nuclei (%) [6]: 75% and 59% | Population Hoechst High Intensity Objects (%) [6]: 5% and 2% | Population Membrane Permeable-Phenotype (%) [6]: 0% and 1% | Population Mitochondria Different-Phenotype (%) [6]: 3% and 1% | Population Mitotic Cells (%) [6]: 33% and 40% | Population Normal (%) [6]: 94% and 97% | Population Pyknosed Nuclei (%) [6]: 6% and 9% | Population Tubulin-Different-Phenotype (%) [6]: 31% and 37% | Total Cell Count [6]: 152 and 157
